# Most compounds without a hit are left out; they make up all but 4.3% or so of the library.
# CAL PDZ FP-1: CAL PDZ peptide-binding inhibitors, primary screen, biochemical, fluorescence polarization, Cer-tagged CAL PDZ, HTS; 330,000 tested, 0.02% active; Golgi-associated PDZ and coiled-coil motif-containing protein (Homo sapiens), Q9HD26; purified CAL PDZ, TMR-peptide fluorescence polarization, 1 h; inhibition, % at 20 µM; AID 504414, 2011;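 active = highest replicate inhibition of at least 40%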;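 note: plate controls were DMSO neutral control wells for no effect and unlabeled competitor peptide control wells for full effect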
#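 Material: tagged CAL PDZ domain; buffer or medium: 25 mM sodium phosphate pH 7.4, 150 mM NaCl, TCEP, IgG, Thesit; compound dosing: single point, 20 µM; schedule: 1 h incubation at room temperature before polarization reading; measured by: FP readout, S and P plane fluorescence; read-out basis: percent inhibition from loss of millipolarization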
# DYRK1A inh: rat Dyrk1A kinase inhibitors, primary screen, biochemical, single point, plate reader; AID 504441, 2011; ADP-Glo luminescence, NFATc1 peptide; inhibition, % at 12.5 µM; 310,000 tested, 0.43% active; Dual specificity tyrosine-phosphorylation-regulated kinase 1A (Rattus norvegicus), Q63470; in the data active = inhibition above about 50%;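 note: plate controls were vehicle with enzyme for no effect and no enzyme for full effect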
# Rtt109 HAT inh: inhibitors of C. albicans Rtt109/Vps75 HAT, primary screen, biochemical, ThioGlo CoA-SH fluorescence, plate reader. Histone acetyltransferase RTT109 (Candida albicans (strain SC5314 / ATCC MYA-2876)), …. purified Rtt109/Vps75, 4 h. inhibition, % at 34.9 µM. 330,000 tested, 0.16% active. AID 540336, 2011;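 active = inhibition of at least 50% in every replicate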
# Target sequence (Q5AAJ8 whole entry, looked up): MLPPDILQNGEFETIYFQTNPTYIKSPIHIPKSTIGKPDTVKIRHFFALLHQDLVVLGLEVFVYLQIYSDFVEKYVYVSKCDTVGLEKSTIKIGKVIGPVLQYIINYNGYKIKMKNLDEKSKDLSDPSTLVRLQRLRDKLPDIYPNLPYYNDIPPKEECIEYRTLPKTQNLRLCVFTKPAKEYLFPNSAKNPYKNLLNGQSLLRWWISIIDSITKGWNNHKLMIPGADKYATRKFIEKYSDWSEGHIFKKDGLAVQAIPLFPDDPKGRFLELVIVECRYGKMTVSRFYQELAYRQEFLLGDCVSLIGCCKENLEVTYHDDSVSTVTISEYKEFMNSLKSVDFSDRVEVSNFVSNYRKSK
# CAL PDZ FP-2: untagged CAL PDZ binding inhibitors, primary screen, biochemical, fluorescence polarization, HTS; Golgi-associated PDZ and coiled-coil motif-containing protein (Homo sapiens), Q9HD26; purified CAL PDZ, TMR-peptide fluorescence polarization, 1 h; inhibition, % at 24.9 µM; 300,000 tested, 0.92% active; AID 602252, 2012;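 active = mean inhibition of at least 30% with at least half of replicates also reaching 30%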;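 note: 0% = DMSO neutral control and 100% = excess unlabeled competitor peptide PRC23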
# ALR inh: inhibitors of human ALR sulfhydryl oxidase, primary screen, biochemical, H2O2 detection, HRP-luminol luminescence, single point; FAD-linked sulfhydryl oxidase ALR (Homo sapiens), P55789; purified ALR, DTT oxidation; AID 485317, 2010; 290,000 tested, 3.8% active; inhibition, % (no concentration beside the values);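 active = mean replicate inhibition above about 79%, with every replicate also reaching it, limit read from the data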
# Target sequence (P55789 whole entry, looked up): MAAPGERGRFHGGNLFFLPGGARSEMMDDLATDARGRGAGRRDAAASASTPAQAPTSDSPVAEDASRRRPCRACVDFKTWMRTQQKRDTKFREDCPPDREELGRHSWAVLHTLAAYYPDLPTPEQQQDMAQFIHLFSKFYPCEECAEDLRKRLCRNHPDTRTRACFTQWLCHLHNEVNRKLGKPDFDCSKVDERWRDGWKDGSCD
# The depositor's hits bear a star; nt = not tested or not shown.
SMILES,CAL PDZ FP-1,DYRK1A inh,Rtt109 HAT inh,CAL PDZ FP-2,ALR inh
CCCOc1ccc(N2C(=O)CC(N(CCOC34CC5CC(CC(C5)C3)C4)C(C)=O)C2=O)cc1 (centres undefined),0.7,-4.1,10.9,-5.3,-1.6
COc1ccc(/C=N/NC(=O)CCc2c(C)n[nH]c2C)cc1O,-0.3,-4.2,1.5,-2.5,99.4*
c1cc2c(cc1Cn1cnnn1)OCO2,-1.6,8.4,-12.8,62.4*,-0.9
CC(Sc1nc2ccccc2s1)C(=O)c1c(N)n(C)c(=O)n(C)c1=O (centres undefined),-2.0,-1.3,5.8,-3.3,98.8*
O=C(c1cccs1)N1CC=C(c2ccccc2)CC1,-0.8,4.8,1.6,nt,-4.4
S=c1[nH]nc(Cc2sc(-c3ccccc3)nc2-c2ccccc2)o1,-1.0,-6.2,19.1,-4.7,98.1*
O=C(N/N=C/c1ccc(O)cc1O)c1ccncc1,-0.3,-5.3,-3.0,0.6,25.0
CCOC(=O)C1C(=O)NC(c2ccccc2)=NC1c1ccc(F)cc1 (centres undefined),-0.1,4.0,-7.6,-2.5,98.1*
O=C(CSc1ncnc2nc[nH]c12)c1ccccc1,-0.7,22.1,3.8,6.8,1.9
CCOC(=O)c1cc(C)sc1NC(=O)CN1CCN(C(=O)C2CCCO2)CC1 (centres undefined),-1.0,2.6,15.4,-2.3,96.1*
Cc1ccn2cc(-c3ccc(O)c(O)c3)nc2c1,0.5,31.8,1.0,-2.3,99.0*
C=CCNC(=O)c1ccccc1S(=O)c1ccccc1C#N (centres undefined),0.4,7.0,-1.0,-4.8,98.9*
CC1CCCC(N2CCN(S(=O)(=O)c3ccccc3)CC2)C1 (centres undefined),0.4,-1.2,6.9,-4.1,0.9
O=S(=O)(c1cccc(-c2cn3cccnc3n2)c1)N1CCCCCC1,-1.2,1.8,3.5,1.8,-3.0
CO/N=C/NC(=O)c1ccc([N+](=O)[O-])c(CS(=O)(=O)c2ccc(Cl)cc2)c1,0.7,2.8,6.9,nt,99.5*
CCn1c(=O)n(CC)c2cc(N3CCCC3)c(NC(=O)c3ccccc3)cc21,0.0,-4.2,-8.7,-5.3,96.7*
C=CCN1CCc2c(cc(O)c(O)c2Br)[C@@H](c2ccccc2)C1,0.3,-7.1,3.0,-1.4,98.8*
CC1=CC(=O)c2ccccc2C1=O,0.7,5.4,8.6,-3.7,-74.9
CCC(C)NC(=O)CS(=O)Cc1nc(-c2cccc(OC)c2)oc1C (centres undefined),-1.2,-2.8,2.6,nt,99.2*
Cc1oc(-c2ccccc2F)nc1CS(=O)(=O)CC(=O)N1CCCCCC1,-0.2,4.0,-6.1,-3.4,10.4
Cc1ccc(S(=O)(=O)Nc2cccc(-c3ccc(N4CCCCCC4)nn3)c2)cc1,-3.8,nt,4.5,-17.1,1.3
COc1cc(NC(=O)CSc2nnc(-c3cc(C)on3)o2)cc(OC)c1,-0.5,-5.1,1.0,6.1,-6.8
COc1ccc(NC(=O)C(=O)N/N=C/c2cc(C)n(-c3cccc(Cl)c3Cl)c2C)c(OC)c1,-1.6,1.3,3.5,-3.0,-3.6
O=C1CC2(CCN(C(=O)c3ccc(Br)cc3)CC2)Oc2ccccc21,-2.2,8.9,2.6,4.3,-1.6
COC(=O)c1ccccc1NC(=S)N1CCN(C2CCCCC2)CC1,-0.7,nt,-1.8,60.8*,-8.8
SMILES,CAL PDZ FP-1,DYRK1A inh,Rtt109 HAT inh,CAL PDZ FP-2,ALR inh
CC(C)(C)OC(=O)C[C@H]1C/C=C\C[C@H](CC(=O)NCCO)C(=O)NC[C@@H](c2ccccc2)OC1=O,-1.0,5.2,-7.2,-0.9,-2.6
Cc1cc(C)n(CC(O)Cn2c3ccccc3c3ccccc32)n1 (centres undefined),-0.6,6.1,8.7,-1.8,nt
O=C(COc1ccc(-n2cnnn2)cc1)Nc1ccc(F)c(F)c1,-0.5,-2.5,-12.1,nt,-0.2
O=C(CNS(=O)(=O)c1ccccc1)N/N=C\c1ccc(Cl)cc1,-1.7,-0.9,-6.3,-2.8,nt
Cc1c(N=Cc2cc(Br)cc(Br)c2O)cccc1C(=O)O,-1.9,-2.4,8.9,-1.5,97.7*
COc1cccc(CN2CCN(c3nc4nonc4nc3N3CCCCC3)CC2=O)c1,-2.2,-0.9,9.3,7.7,-2.3
CCOCC(=O)Nc1nc2ccc(OCC)cc2s1,-2.4,24.3,-10.7,-8.9,47.4
COc1cc2ccccc2cc1C(=O)Nc1ccc(Br)cn1,1.5,10.1,59.2*,-1.3,-5.9
CCCc1[nH]nc2c1C(c1ccc(O)c(OC)c1)C(C#N)=C(N)O2 (centres undefined),-2.0,-17.0,-5.2,-1.3,99.0*
O=C(Nc1ccccc1)C1=C[C@@H](C2CC2)C[C@@H](OCc2ccc(CO)cc2)O1,0.1,9.9,1.6,-2.2,nt
CC1=NN(c2ccccc2)C(=O)/C1=C/c1cccc(C)c1,-0.3,1.5,nt,-0.5,94.4*
Cn1ccnc1SCc1ccc([N+](=O)[O-])cc1,-1.4,-35.4,-4.0,-3.9,98.5*
CCN(CC)c1ccc(/C=N/NC(=O)c2ccoc2C)c(O)c1,-0.2,9.8,nt,-8.3,72.0
NC(=O)c1c(NC(=O)c2ccccc2F)sc2c1CCCC2,1.6,-3.8,-77.8,76.5*,0.2
CC1=NOC(=O)/C1=C/c1ccc(O)c(Cl)c1,-0.2,6.9,1.1,1.0,nt
Nc1cccc(-c2cn3cc(C(F)(F)F)cc(Cl)c3n2)c1,0.3,-7.3,-0.7,-2.1,98.9*
O=c1c2c(C(F)(F)F)cc(C(F)(F)F)nc2[nH]n1-c1ccccc1,-0.7,-0.2,6.1,nt,25.6
COCCNC(=O)C(=O)c1cc(C)n(-c2ccc([N+](=O)[O-])cc2)c1C,-0.5,-3.2,0.6,nt,97.4*
O=C(CN1C(=O)C2C3C=CC(C3)C2C1=O)OCC(=O)c1ccc(Cl)cc1 (centres undefined),0.1,nt,-2.4,74.2*,nt
